Source: PubChem BioAssay AID652046 (Broad Institute, 2013)
Results filed as inconclusive are left out. Calls of active or inactive are those of the source.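 The calls were made as follows: active = fitted curve falls past -35% activity change at a concentration no higher than twice the top tested dose; inconclusive = no clear call, values can overlap the other calls; inactive = the rest, including activity in the opposite direction.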

Tests used:
[1] = inhibitors of IL-1beta-induced GFP signal – cell-based, eGFP reporter, dsRed control, flow cytometry, dry powder, selectivity assay for EBV LMP1 NF-kB inhibitor project, dose response (AID 652046); settings: IL-1beta-stimulated NF-kB eGFP reporter/dsRed, flow cytometry, 16 h
Summary of the method: (§1)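 Detection: flow cytometry, scatter-gated live cells / System: HEK293 NF-κB eGFP reporter cells with dsRed / Times: 16 h compound exposure, 37 °C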

[2] = tested on: IL-1beta-stimulated NF-kB eGFP reporter/dsRed, flow cytometry, 16 h; test: as above
Summary of the method: as §1

| SMILES | activity change, negative = inhibition ([1]; at 19.5 µM (top of the series)) | AC35 [2] [µM] | also measured |
| --- | --- | --- | --- |
| CN(C)c1ccc2c(c1)[C@@H]1C[C@@H](CC(=O)NCC3CC3)O[C@@H](CO)[C@@H]1O2 | -1.79% (inactive) |  |  |
| COc1ccccc1CNC(=O)C[C@@H]1C[C@H]2c3cc(N(C)C)ccc3O[C@H]2[C@H](CO)O1 | 2.93% (inactive) |  |  |
| CN(C)c1ccc2c(c1)[C@@H]1C[C@@H](CC(=O)NCc3ccc4c(c3)OCO4)O[C@@H](CO)[C@@H]1O2 | -8.36% (inactive) |  |  |
| CN(C)c1ccc2c(c1)[C@@H]1C[C@@H](CC(=O)NCc3ccccc3F)O[C@@H](CO)[C@@H]1O2 |  | 20.8 |  |
| COc1ccccc1[C@]1(C)ON(c2ccccc2C(F)(F)F)C1=O |  | 10.7 |  |
| CCCNC(=O)C[C@H]1CC[C@@H]2[C@H](COc3ccc(NC(=O)c4cc(C)on4)cc3C(=O)N2C)O1 | 2% (inactive) |  |  |
| Cc1cc(C(=O)Nc2ccc3c(c2)C(=O)N(C)[C@@H]2CC[C@H](CC(=O)N[C@H](C)c4ccccc4)O[C@H]2CO3)no1 |  | 15.9 |  |
| O=C(C[C@@H]1C[C@H]2c3cc(NS(=O)(=O)c4ccc(F)cc4)ccc3O[C@H]2[C@H](CO)O1)NCc1ccc(Oc2ccccc2)cc1 | 6.68% (inactive) |  |  |
| O=C(C[C@@H]1C[C@H]2c3cc(NC(=O)NC4CCCC4)ccc3O[C@H]2[C@H](CO)O1)NCc1ccc(Oc2ccccc2)cc1 |  | 17.1 |  |
| Cc1cc(C(=O)Nc2ccc3c(c2)C(=O)N(C)[C@@H]2CC[C@H](CC(=O)NCc4ccc(-c5ccccc5)cc4)O[C@H]2CO3)no1 |  |  | activity change, negative = inhibition ([1]; at 18 µM (top of the series)): -15.2% (inactive) |
| O=C(C[C@@H]1C[C@H]2c3cc(NC(=O)Nc4ccccc4F)ccc3O[C@H]2[C@H](CO)O1)NCc1ccc(Oc2ccccc2)cc1 |  | 16.3 |  |
| CS(=O)(=O)Nc1ccc2c(c1)[C@@H]1C[C@@H](CC(=O)NCc3ccc(Oc4ccccc4)cc3)O[C@@H](CO)[C@@H]1O2 |  | 0.664 |  |
| Nc1ccn([C@@H]2O[C@H](CO)[C@@H](O)C2O)c(=O)n1 (stereo partly drawn) |  | 19.1 |  |
| COCCNC(=O)C[C@H]1CC[C@@H]2[C@H](COc3ccc(NC(=O)c4cc(C)on4)cc3C(=O)N2C)O1 | 1.68% (inactive) |  |  |
| CN(C)c1ccc2c(c1)[C@@H]1C[C@@H](CC(=O)NCc3ccc(Oc4ccccc4)cc3)O[C@@H](CO)[C@@H]1O2 | 4.75% (inactive) |  |  |
| CN1C(=O)c2cc(NS(C)(=O)=O)ccc2OC[C@@H]2O[C@@H](CC(=O)NCc3ccc(-c4ccccc4)cc3)CC[C@H]21 | 10.3% (inactive) |  |  |
| CN(C)c1ccc2c(c1)[C@@H]1C[C@@H](CC(=O)N3CCOCC3)O[C@@H](CO)[C@@H]1O2 |  | 2.09 |  |
| Cc1cc(C(=O)Nc2ccc3c(c2)C(=O)N(C)[C@@H]2CC[C@H](CC(=O)N[C@@H](C)c4ccccc4)O[C@H]2CO3)no1 |  |  | activity change, negative = inhibition ([1]; at 21 µM (top of the series)): 5.36% (inactive) |
| CN1C(=O)c2cc(NC(=O)Nc3ccccc3F)ccc2OC[C@@H]2O[C@@H](CC(=O)NCc3ccc(-c4ccccc4)cc3)CC[C@H]21 |  | 0.14 |  |
| COCCNC(=O)C[C@@H]1C[C@H]2c3cc(N(C)C)ccc3O[C@H]2[C@H](CO)O1 | -7.46% (inactive) |  |  |
| Cc1cc(C(=O)Nc2ccc3c(c2)C(=O)N(C)[C@@H]2CC[C@H](CC(=O)NC4CCCC4)O[C@H]2CO3)no1 |  | 9.72 |  |
| O=C(Nc1ccc(C(F)(F)F)cc1)Nc1ccc2c(c1)[C@H]1C[C@@H](CC(=O)N3CCc4ccccc4C3)O[C@@H](CO)[C@H]1O2 |  | 12.7 |  |
| CNC(=O)C[C@H]1CC[C@@H]2[C@H](COc3ccc(NC(=O)c4cc(C)on4)cc3C(=O)N2C)O1 | -2.16% (inactive) |  |  |
| Cc1cc(C(=O)Nc2ccc3c(c2)C(=O)N(C)[C@@H]2CC[C@H](CC(=O)NCc4ccc(-c5ccccc5)cc4)O[C@@H]2CO3)no1 |  |  | activity change, negative = inhibition ([1]; at 21 µM (top of the series)): 4.6% (inactive) |
| CN(C)c1ccc2c(c1)[C@@H]1C[C@@H](CC(=O)N3CCc4ccccc4C3)O[C@@H](CO)[C@@H]1O2 | 4.65% (inactive) |  |  |
| CN(C)c1ccc2c(c1)[C@@H]1C[C@@H](CC(=O)NCc3cc(F)ccc3F)O[C@@H](CO)[C@@H]1O2 |  | 2.23 |  |
| CN(C)c1ccc2c(c1)[C@@H]1C[C@@H](CC(=O)NCCc3ccccc3)O[C@@H](CO)[C@@H]1O2 | -4.63% (inactive) |  |  |
| CCNC(=O)C[C@H]1CC[C@@H]2[C@H](COc3ccc(NC(=O)c4cc(C)on4)cc3C(=O)N2C)O1 | 0.718% (inactive) |  |  |
